# This is a sample that favours compounds with a hit; in the whole collection about 1.3% have one here.
# CASP6 VEID inh = caspase-6 (human) enzyme inhibition; P55212; purified caspase-6, Z-VEID-R110 cleavage fluorescence; inhibition, % at 12.5 µM; actives 0.53% (n = 350,000);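 active = mean inhibition across replicates at least about 35%, with every replicate also reaching that limit, limit read from the data; inconclusive = only one of the two criteria met; inactive = neither criterion met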
# Target sequence (P55212 24-179 limits assumed): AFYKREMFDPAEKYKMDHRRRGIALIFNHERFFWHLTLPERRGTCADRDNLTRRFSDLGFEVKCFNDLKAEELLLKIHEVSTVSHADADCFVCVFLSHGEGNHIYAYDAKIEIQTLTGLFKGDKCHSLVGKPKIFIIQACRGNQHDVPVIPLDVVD
# Target sequence (P55212 194-293 limits assumed): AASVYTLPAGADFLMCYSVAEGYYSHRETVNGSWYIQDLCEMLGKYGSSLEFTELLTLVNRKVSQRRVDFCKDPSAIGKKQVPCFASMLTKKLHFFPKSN
# XiGFP reactiv = X-chromosome reactivation activator. XiGFP mouse fibroblasts, % GFP-positive cells imaging, 3 d; cells co-treated with 5-aza-dC sensitizer; scaled so ellipticine positive control = 100%. activation, % at 7.58 µM. actives 0.055% (n = 360,000). AID 743238;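 active = mean normalized replicate activation at least 10% and every replicate at or above 10%; inconclusive = only one of the two criteria met; inactive = mean below 10% and not all replicates reach 10%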
#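 assay system = SV40-immortalized XiGFP fibroblast cells, line 68-5-11 | buffer or medium = DMEM plus 5-aza-dC sensitizer | doses = single-point pinned compound dosing | times = 3-day compound exposure, then 15 min fixation at room temperature | benchmarks = positive control ellipticine, 6 µM final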
# AF4-AF9 inh = inhibitors of human MLL-AF4/AF9 interaction | P42568 | actives 0.47% (n = 350,000) | AlphaScreen, biotin-AF4 peptide binding to FLAG-AF9 | inhibition, % at 10 µM;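 active = every replicate reaching a set inhibition limit, whatever the replicate mean, cut at about 25% in these data; inconclusive = mean inhibition reaches that limit but some replicates miss it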
# RAD54 branch = inhibitors of human RAD54 branch migration. RAD54 Holliday junction branch migration, FAM/BHQ fluorescence. inhibition, % at 10.4 µM. AID 602329. actives 0.14% (n = 360,000);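 active = mean normalized replicate activity at least 40 and at least half of replicates scoring 40 or more; inconclusive = only one of the two criteria met; inactive = mean below 40 and under half of replicates reaching 40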;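 note: inhibitors cause a drop in the FAM fluorescence signal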
# RAD52 anneal inh = blocks human RAD52 DNA annealing. inhibition, % at 18.7 µM. actives 0.46% (n = 360,000). P43351. recombinant RAD52 DNA annealing, FRET fluorescence;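 active = every replicate showing at least 50% inhibition; inconclusive = mean inhibition at least 50% but not in every replicate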
# S100A4 inh HTS = S100A4-myosin IIA interaction inhibition | actives 0.14% (n = 360,000) | inhibition, % at 10.7 µM | S100A4/TAMRA-MyoIIA peptide fluorescence polarization;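 active = mean inhibition of at least 70% across replicates, with every replicate also reaching that level; inconclusive = mean inhibition reaches 70% but some replicates fall short; inactive = mean inhibition below 70%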
# Target sequence (P26447 whole entry, looked up): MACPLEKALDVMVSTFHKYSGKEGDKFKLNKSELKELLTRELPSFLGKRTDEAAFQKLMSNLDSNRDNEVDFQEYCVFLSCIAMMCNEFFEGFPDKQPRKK
#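 Material: S100A4 monomer (human). Medium: Calcium-containing HEPES buffer, pH 7.2. Probe or stimulus: labelled myosin peptide probe, 5 nM. Compound dosing: one concentration per compound. Timing: polarization read 5 min after assay mix addition, stable 5–60 min. Benchmarks: DMSO as neutral control, TFP as positive control.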
# A number is an active result; i = inactive; ? = inconclusive; nt = no result given.
SMILES,CASP6 VEID inh,XiGFP reactiv,AF4-AF9 inh,RAD54 branch,RAD52 anneal inh,S100A4 inh HTS
Cc1cccc(-n2c3nc(=O)[nH]c(=O)c-3cc3cc([N+](=O)[O-])ccc32)c1,i,i,i,i,i,i
CN(C)CC#Cc1ccc([C@H]2[C@@H](CO)N3CCCCN(C(=O)CN(C)C)C[C@H]23)cc1,i,i,i,i,87.0,i
CO[C@@H]1CN(C)C(=O)c2ccc(NC(=O)c3ccc(F)cc3)cc2OC[C@H](C)N(C(=O)CC2CC2)C[C@H]1C,nt,i,i,i,i,117.2
COc1ccc2cc(C(c3nnnn3C3CCCC3)N3CCc4ccccc4C3)c(=O)[nH]c2c1 (stereo not given),47,nt,nt,i,i,i
COC(=O)CSc1nc2ncccc2[nH]1,nt,nt,nt,i,nt,nt
COc1cc(O)c2c(c1)oc(=O)c1c3cc(O)c(O)cc3oc21,77,nt,i,nt,77,i
O=C(C=Cc1ccco1)c1cc(Cl)ccc1O,45.1,i,i,i,i,i
Nc1c2c(nc3cccc(Cl)c13)N(c1ccccc1)CC2,i,i,i,nt,i,i
O=[N+]([O-])c1ccc(O)c(/C=N/NC(=S)Nc2ccc(Cl)cc2Cl)c1,i,i,i,i,i,i
Cc1ccc(C)c(-n2c3nc(=O)[nH]c(=O)c-3cc3cc([N+](=O)[O-])ccc32)c1,50,i,i,i,i,i
COc1ccc2c3c([nH]c2c1)[C@@H](CO)N(C(=O)CN(C)C)CC31CCN(Cc2ccccc2Cl)CC1,i,i,30,nt,i,i
CCC(=O)Nc1cccc(C2=NOC3(C2)C[C@@H](C(N)=O)N(C(=O)COc2ccc(Cl)cc2)C3)c1 (stereo not given in full),i,i,i,i,i,i
CC1CC(C)CN(S(=O)(=O)c2ccc(F)c(C(=O)NC3CCCCC3C)c2)C1 (stereo not given),62,i,i,i,i,i
C[C@@H]1CN([C@H](C)CO)C(=O)c2cc(-c3ccc(C#N)cc3)cnc2O[C@@H]1CN(C)Cc1cccnc1,i,i,i,i,i,i
Cc1cc(C)n2nc(-c3ccc(Cl)cc3)cc2n1,i,i,i,i,i,i
COc1ccc2c3c(n(C)c2c1)[C@@H](CO)NCC31CCN(S(=O)(=O)c2cccc(C)c2)CC1,i,i,27,nt,54,i
COCC(=O)N1CC2(CCN(Cc3ccc(Cl)cc3)CC2)c2c([nH]c3cc(OC)ccc23)[C@@H]1CO,i,i,i,nt,i,i
CCCOCc1ccc(O)c2ncccc12,i,i,i,i,i,i
COc1ccc(NC(=O)Nc2ccc3c(c2)CC(=O)N([C@@H](C)CO)C[C@@H](C)[C@H](CN(C)Cc2ccccc2)O3)cc1,i,i,i,i,i,95.6
COc1cc2sc(C)nc2c2ccccc12,40,i,i,i,i,i
Oc1c(Br)cc(/C=N/n2c(-c3ccccc3)n[nH]c2=S)cc1Br,i,i,i,i,i,i
O=C(C[C@@H]1CC[C@@H]2[C@H](COC[C@@H](O)CN2S(=O)(=O)c2ccc(F)cc2)O1)N[C@@H]1CCN(Cc2ccccc2)C1,i,i,i,i,i,i
O=C(O)c1ccc(-n2cccc2/C=N\NC(=O)c2cc3cc(Br)ccc3o2)cc1,64,i,i,i,i,i
CCS(=O)(=O)Nc1ccc2c(c1)C(=O)N(C)[C@@H]1CC[C@@H](CC(=O)NCc3ccc(OC)cc3)O[C@@H]1CO2,i,i,i,i,i,i
COCCCNc1c2c3c(cccc3[nH]c1=O)C(=O)c1ccccc1-2,i,i,i,i,i,126.6
SMILES,CASP6 VEID inh,XiGFP reactiv,AF4-AF9 inh,RAD54 branch,RAD52 anneal inh,S100A4 inh HTS
O=C(CSc1nc2ncccc2[nH]1)NC1CCCC1,i,i,39.7,i,i,i
Cc1cnc(NC(=O)c2ccc3c(c2)OCCO3)s1,36.2,i,i,i,i,i
CCC(=O)Nc1ccc2c(c1)C(=O)N(C)C[C@@H](OC)[C@H](C)CN(Cc1ccccc1F)[C@@H](C)CO2,i,i,30,i,i,i
Cc1noc(C)c1S(=O)(=O)N(C)C[C@@H]1Oc2c(NS(=O)(=O)c3cccs3)cccc2C(=O)N([C@H](C)CO)C[C@@H]1C,i,i,i,nt,i,i
O=C(O)CCN1C(=O)/C(=C/c2ccc(-c3nc4ccccc4s3)o2)SC1=S,nt,nt,nt,i,nt,nt
COc1ccc(NC(=O)Nc2ccc3c(c2)C(=O)N(C)C[C@@H](OC)[C@@H](C)CN[C@H](C)CO3)cc1,nt,i,nt,i,nt,nt
C[C@@H]1CCCCO[C@@H](CN(C)C(=O)CCC(F)(F)F)[C@@H](C)CN([C@@H](C)CO)C(=O)c2cc(NC(=O)c3ccccc3)ccc2O1,i,i,i,i,i,97
C[C@@H]1CN([C@H](C)CO)C(=O)c2cccc(NC(=O)Nc3ccc4c(c3)OCO4)c2O[C@@H]1CN(C)S(=O)(=O)c1cn(C)cn1,i,i,i,i,i,i
CN(C)C(=O)c1cccc(-c2ccc3c(c2)[C@H]2[C@H](CCN2C(=O)C2CC2)[C@H](CO)N3)c1,i,i,i,i,i,i
C[C@@H]1CN([C@H](C)CO)C(=O)c2cc(-c3ccc(F)cc3)cnc2O[C@H]1CN(C)Cc1cncnc1,i,i,i,i,i,106.5
CCCNC(=O)[C@@H]1[C@@H](CO)[C@@H]2Cn3c(ccc(-c4cccc(OC)c4)c3=O)[C@H]1N2CC,i,i,i,nt,i,i
CCOC(=O)C1(CCOc2ccccc2)CCN(Cc2cccc3nonc23)CC1,i,i,25.8,i,i,i
CCCC(=O)Nc1ccc2c(c1)C(=O)N(C)C[C@H](OC)[C@H](C)CN(Cc1ccc(-c3ccccn3)cc1)[C@H](C)CO2,i,i,i,i,i,i
O=C(Nc1ccccc1)N1C[C@@H]2N[C@H](C1)[C@@H]2c1ccc(/C=C/c2ccccc2)cc1,i,i,28.8,nt,72.2,i
O=C(C[C@@H]1C=C[C@H](NC(=O)Nc2ccc3c(c2)OCO3)[C@H](CO)O1)NCc1ccc(Cl)cc1,i,i,i,i,i,i
Cc1cc2cc(CNC(=O)NC3CCCCC3)ccc2[nH]1,nt,nt,nt,i,nt,nt
COc1ccc2c3c(n(C)c2c1)[C@@H](CO)NCC31CCN(Cc2cc(F)ccc2F)CC1,i,i,32,nt,i,i
C#CCOCCOCCOCCNc1nc(N2CCN(C(=O)[C@H](CCCCN)n3cc([C@@H](N)CO)nn3)CC2)nc(N2CCN(C(=O)[C@H](CCCCN)n3cc([C@@H](N)CC(C)C)nn3)CC2)n1,i,i,29,i,i,i
O=C(O)C[C@H]1C=C[C@@H](NC(=O)Nc2ccccc2)[C@H](CO)O1,i,i,i,i,i,i
C[C@@H]1CN([C@H](C)CO)C(=O)Cc2cc(NC(=O)CCCCCC(=O)Nc3ccccc3N)ccc2O[C@H]1CN(C)CC1CCCCC1,i,i,i,i,i,i
CCCN1C[C@H](C)[C@@H](OC)CN(C)C(=O)c2cc(NC(=O)NC3CCCCC3)ccc2OC[C@H]1C,i,i,i,i,i,i
CO[C@H]1CN(C)C(=O)c2cc(NS(C)(=O)=O)ccc2OC[C@H](C)N(Cc2ccccn2)C[C@@H]1C,nt,i,nt,nt,nt,nt
CN=C(Nc1cccnc1)c1cccc(C(F)(F)F)c1,65.2,i,i,i,i,i
Cc1ccccc1NC1=C/C(=N\S(=O)(=O)c2ccc(C(=O)O)cc2)c2ccccc2C1=O,99,i,i,i,i,i
O=C(c1cccc(F)c1)N1CCCCN2[C@@H](CO)[C@@H](c3ccc(-c4ccc(F)cc4)cc3)[C@@H]2C1,i,nt,i,i,53,i
O=C(NCc1n[nH]c(=S)n1-c1ccccc1)c1cccs1,i,i,i,i,i,i
C[C@H](O)[C@@H]1C(=O)N2CCc3c([nH]c4ccccc34)[C@@H]2C[C@@H]1N(C)C(=O)Nc1cccc2ccccc12,82.1,i,i,i,i,i
C[C@@H]1CCCCO[C@H](CN(C)Cc2ccccc2)[C@@H](C)CN([C@@H](C)CO)C(=O)c2cc(NS(=O)(=O)c3ccc(Cl)cc3)ccc2O1,i,i,i,i,64,i
Cc1cccc(-c2ccc([C@H]3[C@H]4CN(C(=O)c5cccnc5)CCCCN4[C@H]3CO)cc2)c1,i,i,26,i,i,i

# Screens as filed in PubChem.
